Legend:
[1] = biological target: T1, 5-hydroxytryptamine receptor 6 (Homo sapiens, UniProt P50406); experiment: Antagonism assessed in a functional cAMP binding assay using 5-CT to stimulate human 5-hydroxytryptamine 6 receptor expressed in HEK 293 cells; assay type: cell-based, HEK293; details: read-out: pA2 (converted)
Summary of the method: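 Human 5-HT6 receptor stably expressed in HEK-293 cells; adenylate cyclase (cAMP) activity stimulated with 5-CT. 5-CT concentration–response curves were run with increasing antagonist concentrations, and the shift was analysed by Schild analysis, n = 3.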

[2] = Half-life period after intravenous administration in rat; assay type: ADME, organism-based; details: in vivo
Summary of the method: (§1)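 Rats were dosed at 10 mg/kg in PEG/PG/WIP 40/40/20, either by oral gavage or intravenously with the same dose and formulation. Plasma concentrations were followed over 8 h. PK parameters were derived as plasma clearance, apparent terminal half-life, bioavailability and steady-state volume of distribution, reported as average ± SEM.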

[3] = Volume of distribution at steady state after intravenous administration in rat; assay type: ADME, organism-based; details: in vivo, read-out: Vss; summary of the method: as §1
[4] = Bioavailability after oral administration in rat expressed as percentage; assay type: ADME, organism-based; details: in vivo; summary of the method: as §1
[5] = Dissociation constant was determined
[6] = biological target: T1, 5-hydroxytryptamine receptor 6; experiment: Binding constant towards serotonin receptor subtype 5-hydroxytryptamine 6 receptor expressed in HeLa cells using [3H]LSD as radioligand; assay type: cell-based
Summary of the method: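 Radioligand binding to human recombinant 5-HT6 receptor expressed in HeLa cells with [3H]-LSD. Values are the mean ± SEM of three independent determinations, each run in triplicate.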

[7] = biological target: 5-hydroxytryptamine receptor 2A (Homo sapiens, UniProt P28223); experiment: Binding constant towards serotonin receptor subtype 5-hydroxytryptamine 2A receptor expressed in 3T3 cells using [3H]-DOB as radioligand
[8] = biological target: 5-hydroxytryptamine receptor 1D (Homo sapiens, UniProt P28221); experiment: Binding constant towards serotonin receptor subtype 5-hydroxytryptamine 1D receptor expressed in HEK 293 cells using [3H]LSD as radioligand; assay type: cell-based, HEK293
[9] = Half-life period after oral administration in rat; assay type: ADME, organism-based; details: in vivo; summary of the method: as §1
[10] = biological target: 5-hydroxytryptamine receptor 7 (Homo sapiens, UniProt P34969); experiment: Binding constant towards serotonin receptor subtype 5-hydroxytryptamine 7 receptor expressed in CHO cells using [3H]LSD as radioligand; assay type: cell-based
[11] = biological target: T2, 5-hydroxytryptamine receptor 2C (Homo sapiens, UniProt P28335); experiment: Binding constant towards serotonin receptor subtype 5-hydroxytryptamine 2C receptor expressed in 3T3 cells using [3H]5-HT as radioligand; assay type: cell-based, NIH3T3
T2 sequence (P28335 whole entry): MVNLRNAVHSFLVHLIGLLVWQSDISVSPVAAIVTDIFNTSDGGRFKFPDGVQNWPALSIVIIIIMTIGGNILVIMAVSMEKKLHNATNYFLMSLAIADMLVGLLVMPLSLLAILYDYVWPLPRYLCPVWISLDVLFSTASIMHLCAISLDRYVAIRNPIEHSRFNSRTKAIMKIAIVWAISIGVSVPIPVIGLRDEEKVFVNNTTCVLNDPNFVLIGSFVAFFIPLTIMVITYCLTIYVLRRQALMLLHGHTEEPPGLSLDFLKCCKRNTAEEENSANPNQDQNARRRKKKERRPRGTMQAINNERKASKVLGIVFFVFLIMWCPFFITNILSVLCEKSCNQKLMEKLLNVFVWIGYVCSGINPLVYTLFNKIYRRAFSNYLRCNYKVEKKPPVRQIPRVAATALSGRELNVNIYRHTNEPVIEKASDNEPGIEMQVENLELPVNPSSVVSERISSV

Rattus norvegicus = experiment: Ratio of brain/plasma concentration after oral administration in rat expressed as percentage; assay type: ADME, organism-based
Summary of the method: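 Rats dosed at 10 mg/kg by oral gavage in PEG/PG/WIP 40/40/20. Brain and plasma concentrations were measured, and the brain/plasma ratio is given as a percentage (average ± SEM).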

[12] = Partition coefficient (logD7.4); assay type: physicochemical; details: octanol/water, pH 7.4
[13] = In vivo plasma clearance after intravenous administration in rat; assay type: ADME, organism-based; details: read-out: Clp; summary of the method: as §1

T1 sequence (P50406 whole entry): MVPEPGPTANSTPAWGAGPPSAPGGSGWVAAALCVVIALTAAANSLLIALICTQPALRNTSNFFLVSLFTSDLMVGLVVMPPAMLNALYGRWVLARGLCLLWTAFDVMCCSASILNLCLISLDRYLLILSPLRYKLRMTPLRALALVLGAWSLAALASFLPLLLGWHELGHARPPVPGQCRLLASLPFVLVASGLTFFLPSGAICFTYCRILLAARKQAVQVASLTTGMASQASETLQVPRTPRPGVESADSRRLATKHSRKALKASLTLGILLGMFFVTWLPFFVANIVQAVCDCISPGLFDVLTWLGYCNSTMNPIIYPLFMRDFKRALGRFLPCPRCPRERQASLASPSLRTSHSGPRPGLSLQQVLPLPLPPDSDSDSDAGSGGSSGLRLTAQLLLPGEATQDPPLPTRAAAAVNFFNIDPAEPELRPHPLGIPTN
Chain of 5-hydroxytryptamine receptor 1D (P28221 whole entry): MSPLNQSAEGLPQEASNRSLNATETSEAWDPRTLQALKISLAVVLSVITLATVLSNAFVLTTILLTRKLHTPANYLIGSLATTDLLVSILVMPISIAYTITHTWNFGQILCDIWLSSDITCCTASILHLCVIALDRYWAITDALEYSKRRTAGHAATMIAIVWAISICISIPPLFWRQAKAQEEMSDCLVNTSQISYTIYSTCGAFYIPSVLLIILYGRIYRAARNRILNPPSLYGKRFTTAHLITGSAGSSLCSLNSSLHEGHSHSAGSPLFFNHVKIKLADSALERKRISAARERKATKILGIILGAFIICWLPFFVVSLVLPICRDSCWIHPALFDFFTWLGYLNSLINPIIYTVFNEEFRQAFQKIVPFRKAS
Chain of 5-hydroxytryptamine receptor 7 (P34969 whole entry): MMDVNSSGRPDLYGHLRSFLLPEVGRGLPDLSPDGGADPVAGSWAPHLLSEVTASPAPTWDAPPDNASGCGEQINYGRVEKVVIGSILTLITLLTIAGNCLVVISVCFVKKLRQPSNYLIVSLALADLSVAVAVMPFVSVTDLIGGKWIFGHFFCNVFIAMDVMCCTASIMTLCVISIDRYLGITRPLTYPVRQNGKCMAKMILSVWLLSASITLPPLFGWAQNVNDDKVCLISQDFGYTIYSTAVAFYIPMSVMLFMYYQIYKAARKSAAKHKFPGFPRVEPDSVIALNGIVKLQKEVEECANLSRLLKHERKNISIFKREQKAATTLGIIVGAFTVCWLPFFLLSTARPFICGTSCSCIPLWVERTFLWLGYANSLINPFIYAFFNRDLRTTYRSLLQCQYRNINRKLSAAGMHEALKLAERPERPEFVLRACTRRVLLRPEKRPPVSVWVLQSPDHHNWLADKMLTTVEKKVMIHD
Chain of 5-hydroxytryptamine receptor 2A (P28223 whole entry): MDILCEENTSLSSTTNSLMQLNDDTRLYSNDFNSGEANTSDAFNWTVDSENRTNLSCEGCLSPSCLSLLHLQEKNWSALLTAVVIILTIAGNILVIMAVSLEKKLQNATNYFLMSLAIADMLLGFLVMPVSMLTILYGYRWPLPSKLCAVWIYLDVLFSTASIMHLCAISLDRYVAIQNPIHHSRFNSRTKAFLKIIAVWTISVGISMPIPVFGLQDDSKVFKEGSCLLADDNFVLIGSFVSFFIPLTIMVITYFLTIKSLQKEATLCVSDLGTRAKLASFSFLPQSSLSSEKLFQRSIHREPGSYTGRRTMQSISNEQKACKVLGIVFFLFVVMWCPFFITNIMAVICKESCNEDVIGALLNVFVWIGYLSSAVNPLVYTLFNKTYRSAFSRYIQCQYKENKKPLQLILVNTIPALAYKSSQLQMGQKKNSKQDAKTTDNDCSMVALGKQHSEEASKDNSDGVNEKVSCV

Nc1ccc(S(=O)(=O)c2cc(Br)nc(N3CCCC3)c2)cc1
Kb [1]: 3.16 nM | half-life [2]: 3.7 h | Vd [3]: 1.4 L/kg | bioavailability [4]: 46% | pKa [5]: < 2 | Ki [6]: 1 nM | Ki [7]: 1450 nM | Ki [8]: > 100000 nM | half-life [9]: 3 h | Ki [10]: > 100000 nM | Ki [11]: > 10000 nM | Ratio (Rattus norvegicus): 24% | logD [12]: 3.3 | clearance [13]: 20 mL/min/kg

CNc1cc(S(=O)(=O)c2ccc(N)cc2)cc(Br)n1
Ki [6]: 2.29 nM | Ki [8]: > 10000 nM | Ki [10]: > 10000 nM | Ki [11]: > 10000 nM

CNc1cc(S(=O)(=O)Nc2ccc(N)cc2)cc(Br)n1
Ki [6]: 42.7 nM

Nc1ccc(S(=O)(=O)c2cc(Br)nc(N3CCNCC3)c2)cc1
Ki [6]: 0.115 nM | Ki [8]: 1120 nM | Ki [10]: > 10000 nM | Ki [11]: 20.4 nM

Nc1ccc(S(=O)(=O)c2cc(Br)nc(Br)c2)cc1
Ki [6]: 53.7 nM

CNc1cc(NS(=O)(=O)c2ccc(N)cc2)nc(NC)n1
Ki [6]: 55 nM | Ki [7]: > 10000 nM | Ki [8]: > 10000 nM | Ki [10]: > 10000 nM | Ki [11]: > 10000 nM
